# Screening data (PubChem BioAssay)
# This is one part of a sample in which hits are shown more often than they occur.
# HePTP inh: inhibitors of human HePTP phosphatase, primary screen, biochemical, absorbance, leukemia target | Tyrosine-protein phosphatase non-receptor type 7 (Homo sapiens), P35236 | recombinant HePTP phosphatase activity, OD absorbance | inhibition, % at 20 µM | 0.64% of 110,000 active; in the data active = inhibition above about 50%;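 note: plate controls were vehicle for no effect and reference inhibitor for full effect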
# Cdc25B inh: inhibitors of Cdc25B phosphatase catalytic domain, primary screen, biochemical, OMFP fluorescence | recombinant Cdc25B, OMFP fluorescence Ex485/Em525 | 0.1% of 65,000 active | M-phase inducer phosphatase 2 (Homo sapiens), P30305 | inhibition, %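 (compounds tested at 10 µM final in the well)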; in the data active = inhibition above about 50%
# MMP-13 inhibitor: human MMP13 inhibitors, primary screen, biochemical, FRET peptide cleavage | Collagenase 3 (Homo sapiens), P45452 | MMP-13 fTHP FRET cleavage, Mca fluorescence | inhibition, % at 4 µM | 0.07% of 65,000 active | AID 570, 2006;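 active = inhibition above the mean of compound-free control plate wells plus 3 SD, cut at about 14% in these data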;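 note: 0% = DMSO wells and 100% = wells with reference MMP-13 inhibitor after basal subtraction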
# DUSP1 inh: MKP-1 phosphatase inhibitors, primary screen, biochemical, in vitro. recombinant MKP-1, OMFP hydrolysis fluorescence. inhibition, %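 (compounds tested at a single concentration somewhere between 10 and 100 µM)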. 0.15% of 65,000 active. AID 374, 2006;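 active = inhibition above about 50%, limit read from the data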;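 note: 0% = DMSO max control wells and 100% = wells with enzyme stopped by NaOH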
# Target sequence (P28562 whole entry, looked up): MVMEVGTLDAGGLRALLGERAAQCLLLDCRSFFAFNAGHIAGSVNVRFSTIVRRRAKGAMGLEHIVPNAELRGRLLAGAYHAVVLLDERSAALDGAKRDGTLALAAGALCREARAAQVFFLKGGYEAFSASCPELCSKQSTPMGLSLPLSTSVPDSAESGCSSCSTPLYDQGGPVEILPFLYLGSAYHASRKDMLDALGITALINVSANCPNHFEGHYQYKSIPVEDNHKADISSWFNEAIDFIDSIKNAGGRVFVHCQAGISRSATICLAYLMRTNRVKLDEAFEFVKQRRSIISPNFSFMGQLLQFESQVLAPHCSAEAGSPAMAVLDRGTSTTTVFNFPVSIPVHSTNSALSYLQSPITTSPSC
# Ecoli tolC: growth inhibitors of E. coli tolC mutant, primary screen, strain BW25113 ΔtolC::kan, 384-well. AID 573, 2007. 2.2% of 65,000 active. OD615. growth inhibition, % at 10 µM (by protocol);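 active = growth inhibition at or above a cutoff equal to the mean over every tested compound plus 3 SD, cut at about 60% in these data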;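 note: growth measured after 20 h incubation at 37 °C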
#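 Assay system: tolC-deleted E. coli BW25113. Medium: kanamycin-containing LB broth (50 µg/mL). Dosing: 10 µM final, single dose. Timing: bacterial growth with compound for 20 h at 37 °C. Detection: A615 absorbance measurement. Read-out basis: growth inhibition in percent.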
# Ecoli WT expand: growth inhibitors of wild-type E. coli, primary screen, strain BW25113, expanded library, OD600. OD600 absorbance. growth inhibition, % at 100 µM. 0.15% of 98,000 active. AID 710, 2007;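 active = growth inhibition above about 50% at one test dose, limit read from the data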;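 note: growth measured after 20 h incubation at 37 °C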
# Numbers without * were called inactive; i = inactive; nt = no result shown; ! = not confirmed by another sample.
SMILES,HePTP inh,Cdc25B inh,MMP-13 inhibitor,DUSP1 inh,Ecoli tolC,Ecoli WT expand
CNC(=O)c1c(-c2ccccc2)oc2ccc(OC)cc12,1,nt,nt,nt,nt,nt
Oc1ccc(-c2nc(-c3ccccc3)c(-c3cccs3)[nH]2)cc1O,3,nt,nt,nt,nt,nt
CCOc1cc(/C=C2\SC(=S)NC2=O)ccc1OCc1c(C)no[n+]1[O-],102*,nt,nt,nt,nt,nt
CC(C)c1ccc(OCc2nc(-c3ccccn3)no2)c(Br)c1,-9,5,-9,11,96*,1
Cc1ccc(C)c(C(=O)CSc2n[nH]c(-c3ccccc3)n2)c1,3,nt,nt,nt,nt,nt
CCOC(=O)c1c(NC(=O)CN(CC)CC)sc2c1CCC2,0,-5,-7,9,100*,4
CC(=O)c1cccc(NC(=O)CSc2nncn2C)c1,6,nt,nt,nt,nt,nt
O=C(COc1ccccc1Cl)N1CCN(c2ccccc2)CC1,24,nt,nt,nt,nt,nt
O=C1c2ccccc2NC(c2ccc(Cl)cc2Cl)N1O (centres undefined),9,3,-10,-28,13,58*
COc1ccccc1NC(=O)CCC1CCCC1,2,nt,nt,nt,nt,nt
COc1cc(/C=C2/SC(=S)N(CCC(=O)Nc3ccc(C(C)=O)cc3)C2=O)cc(OC)c1OC,5,nt,nt,nt,nt,nt
Cc1cc2c(nc3s/c(=C\c4cccc(Cl)c4)c(=O)n32)c(Br)c1C,6,nt,nt,nt,nt,nt
COc1ccc2nc(NC(=O)c3ccc(C(C)(C)C)cc3)sc2c1,8,nt,nt,nt,nt,nt
O=C(c1noc2c1CCc1ccccc1-2)N1CCOCC1,8,4,3,3,-24,4
Cc1ccc(Nc2cc(C)nn2-c2nc(C)cc(C)n2)cc1,nt,-7,-6,29,13,-5
O=C(Nc1ccn(Cc2ccc(Cl)cc2)n1)c1ccc2c(c1)OCO2,7,0,1,9,63*,7
CCc1cc2c3c(c(=O)oc2cc1O)CCCC3,11,2,i,-3,61*,2
C=CCN1C(=O)/C(=C/c2c(NC)nc3ccccn3c2=O)SC1=S,-11,nt,nt,nt,nt,nt
O=C(Cc1nc2ccccc2[nH]1)NCc1ccccc1,-3,nt,nt,nt,nt,nt
O=C(c1ccco1)N1CCN(C(=O)c2ccc(COc3ccc4c(c3)CCC4)o2)CC1,nt,nt,nt,nt,nt,-5
O=C(O)c1ccc2c(c1)C(=O)N(c1ccc(-c3nnc(-c4ccccc4)o3)cc1)C2=O,102*,nt,nt,nt,nt,nt
COc1ccc(C/C(O)=C(\C#N)c2nc3ccccc3[nH]2)cc1,6,nt,nt,nt,nt,nt
CCCc1ccc(OCc2ccc(C(=O)N3CCN(c4ccccn4)CC3)o2)c(OC)c1,7,-21,-2,12,100*,-14
C=CCN1C(=O)/C(=C/c2ccccc2OCc2ccccc2Cl)SC1=S,-4,nt,nt,nt,nt,nt
COc1cccc(NC(=O)CCCOc2ccc(Cl)cc2Cl)c1,8,nt,nt,nt,nt,nt
SMILES,HePTP inh,Cdc25B inh,MMP-13 inhibitor,DUSP1 inh,Ecoli tolC,Ecoli WT expand
O=C(CN1C(=O)/C(=C/c2ccccc2Cl)SC1=S)Nc1cccc(C(=O)O)c1,-14,nt,nt,nt,nt,nt
CCOC(=O)NC12CC3CC(C)(CC(C)(C3)C1)C2,7,nt,nt,nt,nt,nt
CC1=C(C(=O)OC(C)C)C(c2cccs2)N2C(=O)CCSC2=N1 (centres undefined),0,-12,3,-6,-4,-3
O=C(Nc1ccc2nn(-c3ccc(F)cc3)nc2c1)c1cc(Cl)ccc1Cl,-12,nt,nt,nt,nt,nt
c1ccc(-c2nc(N3CCCCCC3)nc(-n3ccnc3)n2)cc1,0,-18,-1,-10,98*,3
CNC(=S)N1CCN(c2c(F)cc3c(=O)c(C(=O)O)cn(C4CC4)c3c2OC)CC1C (centres undefined),nt,nt,nt,nt,nt,100*
Cc1cccc(OCc2nc(C#N)c(NCc3ccc4c(c3)OCO4)o2)c1,10,-7,4,3,79*,-19
Cc1c(C(=O)O)cccc1-n1c(C)ccc1C,104*,nt,nt,nt,nt,nt
CCOc1ccc(NS(=O)(=O)c2ccc3nsnc3c2)cc1,0,nt,nt,nt,nt,nt
C=CCN1C(=O)/C(=C\c2ccc(-c3ccccc3[N+](=O)[O-])o2)C(=O)NC1=S,15,nt,nt,nt,nt,nt
